The chains are these.
B1: tRNA (parent)
chain: GUUCCGUUGGCGUAAUGGUAACGCGUCUCCCUCCUAAGGAGAAGACUGCGGGUUCGAGUCCCGUACGGAACG

Fewer inactive variants are shown than the library holds.

In this series the parent is B1. As to the kind of experiment: yeast fitness relative to wild type (ratio to wild type); higher = fitter; tRNA-Arg(CCU), competitive growth, 37 C, YPD. In outline:
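Variants of the tRNA-Arg(CCU) gene were chemically synthesised with a 3% per-site mutation rate across 69 sites and placed at the native genomic locus in Saccharomyces cerevisiae. Six parallel replicates of the pooled strains were competed in YPD at 37°C for 24 hours, and gene amplicons from the start and end populations were read by 100-nucleotide paired-end sequencing. Darwinian fitness relative to wild type was derived from changes in genotype frequencies. Genotypes required ≥ 100 starting reads, and estimates < 0.5 were set to 0.5.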
For the variant GUUCCGUUGGAGUAAUGGUAACGCGUCUCUCUCCUAAGGAGAAGCCUGCGGGUUCGAGUCCCGUACGGAACG [C11A C30U A45C], the yeast fitness is at most 0.5. For GUUCCGUUGGGGUUAUGGUAACGCGUCUCCCUCCUAAGGAGAUGACUACGGGUUCGAGUCCCGUACGGAACG [C11G A14U A43U G48A], the yeast fitness was at most 0.5. Take GUUCCGUUGGAGUAAAGGUAACGCGUCUGCCUCCUAAGGAGCAGACUGCGAGUUCGAGUCCCGUACGGAACG [C11A U16A C29G A42C G51A]: the yeast fitness was at most 0.5. GUUCCGUUGGAGUAAUGGUAACGCGUCUCCCUCCUAAGCAGAAGACUGCGGGUUCGAGUCCUGUACGGAACG [C11A G39C C62U]: the yeast fitness was at most 0.5. With GUUCCGUUGGAGUAAUAGUAACGCGUCUCCCUCCUAAGGAGAAGACUGCGGGUUCGAGUCCCGUACGGAACG [C11A G17A], the yeast fitness is 0.579.

As to GUUCCGUUGGAGUAAUGGUAACGCGUCUCCCUCCUAAGGAGAAGACUGCGGGUUCGAGUCCCGUACGUAACG [C11A G68U], the yeast fitness is 0.54. Regarding GUUCCGUUGGAGUAAUCGUAACGCGUCUCCCUCCUGAGGACAAGGCUGUGGGUUCGAGUCCCGUACGGAACG [C11A G17C A36G G41C A45G C49U], the yeast fitness was at most 0.5. On to GUUCCGUUGGAGUAAUGGUAACGCGUCUCUCUCCUAAGGAGCAGACUGCGGGUUCGAGUCCCGUACGGAACG [C11A C30U A42C], for which the yeast fitness was at most 0.5. For the variant GUUCCGUUGGAAUAAUGGUAACGCAUCUCCCUCCUAAGGAGAAGACUGCGGGUUCGAGUCCCGUACGGAACG [C11A G12A G25A], the yeast fitness came out at 0.604.

GUUCCGUUGGAGUAAUCGUAACGCGUCUCCCUCCUGAGGACAAGACUGCGGGCUCGAGUCACGUACGAAACG [C11A G17C A36G G41C U53C C61A G68A]: the yeast fitness is at most 0.5. Turning to GUUCCGUUGGAGUAAUGGUAACGCGUCUCCCUCAUAAGGAGAAGACAGCGGGUUCGAGUCGCGUACGGAACG [C11A C34A U47A C61G], the yeast fitness is at most 0.5. With GUUCCGUUGGAGUAAUGGUAACCCGUCUCCCUCCUAAGGAGCCGACUGCGGGUUCGAGUCCCGUACGGAACG [C11A G23C A42C A43C], the yeast fitness was at most 0.5. As for GUUCCGUUGGAGUAAUGGUAACGCGUCUCCCUCCUAAGGAGAACACUGCGGGUUCAAGUCCCGUAUGGAACG [C11A G44C G56A C66U], the yeast fitness was 0.552. Turning to GUUCCGUUGGAGUAAUGCUAACGCGUCUCCCUCCUAAGGAGAAGCCUGCGGGUUCGCGUCCCGUACGCAACG [C11A G18C A45C A57C G68C], the yeast fitness was at most 0.5. Regarding GUUCCGUUGGAGUAAUGGUAACGCGUCUCCCUCGGAAGAAGAAGACUGCGGGUUCGAGUCCCGUACGGAACG [C11A C34G U35G G39A], the yeast fitness is at most 0.5. With GUUCCGUUGGAGUAAUGGUAACGCGUCUCCCUCCUAAGGAGAAGAUUGCGGGUUCGAGUCCCGUACGGAGCG [C11A C46U A70G], the yeast fitness is 0.56. With GUUCCGUUGGGGUGUUGGUAACCCGUCUCCCUCCUAAGGAGAAGACUGCGGGAUCGAGUCCUGUACGGAACG [C11G A14G A15U G23C U53A C62U], the yeast fitness is at most 0.5. For GUUCCGUUGGAGUAAUGGUAACGCGUCUCCCUCGUAAGGAGAAGACUGCAGGUUCGAGUCCCGUACGGAACG [C11A C34G G50A] the value was 0.681; for GUUCCGUUGGAGUAAUGAUAACGCGUCUCCCUCCUAAGGAGAAGACUGCGGGUUCGAAUCCCGCACGGAACG [C11A G18A G58A U64C], at most 0.5; for GUUCCGUUGGGGUGAUAGUAACGCGUCUCCCUCCUAGGGAGAAGACUCCGGGUUCGAGUCCUGUAGGGAGCG [C11G A14G G17A A37G G48C C62U C66G A70G], at most 0.5.

In the case of GUUCCGUUGGAGUAAUGGUAACGCGUCUCGUCCCUAAGGAGAAGACUGCGGAUUCGAGCCCCGUACGGAACG [C11A C30G C31U U32C G52A U59C], the yeast fitness is at most 0.5. Turning to GUUCCGUUGGAGUAAUGGAAACGCGUCUACCACCUAAGGAGAAGACUGCGGGUCGGAGUGCCGUACGGAUCG [C11A U19A C29A U32A U54C C55G C60G A70U], the yeast fitness is at most 0.5. As for GUUCCGUUGGAGUAAUGGUAACGCGUCUCCCUCCUAAGGAGAAGACUGCGGGAUCGAGUCCCGUACGGAACG [C11A U53A], the yeast fitness was 0.59.

In the case of GUUCCGUUGGAGUAAUGGUAACGCGUCUCCCUCCUAAGGAGAAGACUGCGGGCUCGAGUCCCGUACGGAACG [C11A U53C], the yeast fitness was found to be 0.556. Take GUUCCGUUGGAGUAAUGGUAACGCGUCUCCCUCCUAAGGAGAAGACUGCGGGUUCGAGACCCGUACCGCACG [C11A U59A G67C A69C]: the yeast fitness was at most 0.5. On to GUUCCGUUGGGGUUAUGGUAAAGCGUCUGCCUCAUAAGGAGAAGACUGCGGGUUCGAGUCCCGUACGGAACG [C11G A14U C22A C29G C34A], for which the yeast fitness was at most 0.5. As to GUUCCGUUGGAGUAAUGGUAACGCGUCUCCGUCCUAAGGAGAAGACUGCGGGUUCGAGUCCGGUACGGAACG [C11A C31G C62G], the yeast fitness was determined as 0.506. As to GUUCCGUUGGAGUAAUGAUAACGCGUCUCCCUCCUAAGGAGAAGACUGCGGGUUCGAGUCCCGUACGGAACG [C11A G18A], the yeast fitness was 0.58.

For GUUCCGUUGGAGUAAUGGUAACGCGUCUCCCUCCUAAGGAGAAGACUGCAGGUUCGAGUCCCGUACGGAACG [C11A G50A], the yeast fitness is 0.651. As for GUUCCGUUGGAGUAAUGGUAACGCGUCUCCCUCCUAAGGAGAAGACUGCGGGUUCGAGUCCGAUACGGAACG [C11A C62G G63A], the yeast fitness is at most 0.5.

As to GUUCCGUUGGAGUAAUGGUAACGCGUCUCCCUCCUAAGGAGAAGACUACGGGUACGAGUCCCGUACGGAACG [C11A G48A U54A], the yeast fitness was 0.584. As to GUUCCGUUGGAGUAAUGGUAACGCGUCUCCCUCCUAAGGAGAAGACUGCGGGAUCGAGUCCCGUACAGAACG [C11A U53A G67A], the yeast fitness was at most 0.5.

Turning to GUUCCGUUGGAGUAAUGGUAACGCGUCUCCCUCCUAAUGAGAAGACUGCGGGUUCGAGUCCCGUAAGGAACG [C11A G38U C66A], the yeast fitness is at most 0.5. As to GUUCCGUUGGAGUAAUGGGAACGCGUCUCCCUCCUGAGGAGAAGACUGAGGGUUCGAGUCCCGUACGCAACG [C11A U19G A36G C49A G68C], the yeast fitness is at most 0.5. On to GUUCCGUUGGAGUAACGCUGACGCGUCUCCCUCCUAAGGAGAAGCCUGCGGGUUCGCGUCCCGUACGCAACG [C11A U16C G18C A20G A45C A57C G68C], for which the yeast fitness is at most 0.5. With GUUCCGUUGGAGUAAUGGUAACGCGUCUCCCUUCUAAGGAGAUGACUGCGGGUUCGAGUCCCGUACGGAACG [C11A C33U A43U], the yeast fitness stood at 0.532. For GUUCCGUUGGAGUAAUCGUAACGCGUCUCCCUCCUAAGGAGAAGACAGCGGGUUCGAGUCCCGUACGCAACG [C11A G17C U47A G68C], the yeast fitness was at most 0.5.

The values above are taken from the RNAGym collection of RNA variant scans (doi:10.1126/science.aae0568).
